Results from different studies.
Lines come from different studies, so protocols differ.
PDGFRA: Platelet-derived growth factor receptor alpha (PDGFRA, Homo sapiens, UniProt P16234)
PDGFRA T674I: Platelet-derived growth factor receptor alpha (PDGFRA, Homo sapiens, UniProt P16234, T674I)
PDGFRA V561D: Platelet-derived growth factor receptor alpha (PDGFRA, Homo sapiens, UniProt P16234, V561D)
PDGFRA D842V: Platelet-derived growth factor receptor alpha (PDGFRA, Homo sapiens, UniProt P16234, D842V)

With `CCN(CC)CCNC(=O)c1c(C)[nH]c(/C=C2\C(=O)Nc3ccc(F)cc32)c1C` the remaining signal was 10.9% (PDGFRA; cell-free assay; 0.5 µM).
`CC(C)(C)c1nc2c(s1)c1nc(N)ncc1c1ccc(NS(=O)(=O)c3c(F)cccc3F)c(F)c12` has a remaining activity of 97% (PDGFRA; enzyme activity; inhibitor; radiometric; 1 µM).
`CCN(CC)c1ccc(C2=NNC(=O)CC2C)cc1[N+](=O)[O-]` (centres unmarked) has a remaining activity of 91% (PDGFRA; enzyme activity; inhibitor; 10 µM).
`COc1ccc2c(c1)O[C@H](c1ccc(OC)c(OC)c1)C[C@@H]2NC(=O)C1(c2ccc3c(c2)OC(F)(F)O3)CC1` gave a remaining binding of 87% (PDGFRA; cell-free assay; competition with immobilised ligand; 1 µM).
`COc1cc2ncnc(Nc3ccc(Oc4ccccc4)cc3C)c2cc1OC` has an inhibition of 0% (PDGFRA T674I; enzyme activity; inhibitor; 1 µM).
The inhibition of `CC/C(=N\NC(=O)NCc1cccc(O)c1)c1ccc(O)c(C)c1O` is reported as 0.9% (PDGFRA V561D; enzyme activity; inhibitor; 0.1 µM).
For `FC(F)(F)Oc1cccc(-c2cnc3ccc(-c4ccncc4)nn23)c1`, the activity vs control was 49% (PDGFRA; enzyme activity; inhibitor; radiometric; 5 µM).
For `CN1CCN(c2cnc3c(C4CCN(C(=O)c5ccc(OC(F)(F)F)cc5N)CC4)ncnc3c2)CC1`, the remaining binding was 100% (PDGFRA; cell-free assay; competition with immobilised ligand; 1 µM).
With `Cc1ccc(NC(=O)c2ccc(C)c(C(F)(F)F)c2)cc1C#Cc1nn(C2CCC(O)CC2)c2ncnc(N)c12` (centres unmarked) the remaining signal was 60% (PDGFRA; cell-free assay; inhibitor; 10 µM).
`CNC(=O)c1cc(Oc2ccc(NC(=O)Nc3ccc(Cl)c(C(F)(F)F)c3)cc2)ccn1` has an inhibition of 100% (PDGFRA V561D; enzyme activity; inhibitor; 10 µM).
With `Cc1cc(NC(=O)c2cccc3cc(-c4cccc5[nH]nc(N)c45)ccc23)ccc1F` the activity vs control was 28% (PDGFRA D842V; enzyme activity; inhibitor; 0.1 µM).
`O=C(Nc1cnn(-c2csc(C(=O)NC3COC3)c2)c1)Nc1ccccc1Cl` has a remaining activity of 95.2% (PDGFRA; enzyme activity; inhibitor; 5 µM).
`Nc1ncnc2occ(-c3ccc(NC(=O)Nc4cc(C(F)(F)F)ccc4F)cc3)c12` has a remaining activity of 0.05% (PDGFRA; enzyme activity; inhibitor; 20 µM).
`CN(C)c1ncnc(-c2ccc3nc(Nc4cc(CN5CCN(C(=O)CC(F)(F)F)CC5)ccn4)[nH]c3c2)c1Cl` has a remaining binding of 61% (PDGFRA; cell-free assay; competition with immobilised ligand; 1 µM).
With `CCCOc1ccc(OC)c(F)c1C(=O)c1ccc(C(=O)N[C@@H]2CNC[C@H]2NC(=O)c2ccc3[nH]ncc3c2)cc1` the remaining activity was 12% (PDGFRA D842V; enzyme activity; inhibitor; 10 µM).
The remaining signal of `Oc1ccc(-c2nc(-c3ccncc3)c(-c3ccc(F)cc3)[nH]2)cc1` is reported as 98.8% (PDGFRA; cell-free assay; 0.5 µM).
`CN([C@@H]1CCc2c(CC(=O)O)c3cc(S(C)(=O)=O)ccc3n2C1)S(=O)(=O)c1ccc(F)cc1` gave a remaining binding of 100% (PDGFRA; cell-free assay; competition with immobilised ligand; 1 µM).
With `Cc1ccc(C(=O)NCc2ccsc2)cc1C#Cc1cn(C(C)C)c2ncnc(N)c12` the activity vs control was 4% (PDGFRA; enzyme activity; inhibitor; 1 µM).
`O=C1NC(=O)c2cc(Nc3ccc(F)cc3)c(Nc3ccc(F)cc3)cc21` has a remaining signal of 101% (PDGFRA; cell-free assay; inhibitor; 0.5 µM).
`COc1cc(/C=C/C(=O)CC(=O)/C=C/c2ccc(O)c(OC)c2)ccc1O` has an activity vs control of 92% (PDGFRA; enzyme activity; inhibitor; 1 µM).
`Cc1ccc(NC(=O)c2ccc(CN3CCN(C)CC3)cc2)cc1Nc1nccc(-c2cccnc2)n1` gave an activity vs control of 5.9% (PDGFRA; enzyme activity; inhibitor; 0.5 µM).
For `CN(C)C(=O)Cn1cc(-c2nc([C@@](C)(c3ccc(-c4cnc(N)nc4)cc3)C3CC3)no2)cn1`, the remaining binding was 100% (PDGFRA; cell-free assay; competition with immobilised ligand; 1 µM).
`COc1cc2ncnc(Nc3ccc(Oc4ccccc4)c(C)c3C)c2cc1OC` gave an inhibition of 9% (PDGFRA T674I; enzyme activity; inhibitor; 1 µM).
The remaining binding of `O=C(Nc1ccc(Oc2ccc(F)cc2)cc1)N1CCc2ncccc2[C@H]1c1ccc(F)cc1` is reported as 95% (PDGFRA; cell-free assay; competition with immobilised ligand; 1 µM).
The inhibition of `COc1cc(-c2cc(-c3ccc(N4CCNCC4)cc3)cnc2N)cc(OC)c1OC` is reported as 45% (PDGFRA V561D; enzyme activity; inhibitor; 0.1 µM).
`CNC(=O)Nc1ccc2c(c1)[C@@]1(CC2)OC(=O)N(CC(=O)N(Cc2ccc(F)cc2)[C@@H](C)C(F)(F)F)C1=O` has a remaining binding of 83% (PDGFRA; cell-free assay; competition with immobilised ligand; 1 µM).
`Cc1cnc(NC2CCOCC2)nc1-n1cnc(C(=O)NC(CN)c2cc(F)cc(Cl)c2)c1` (centres unmarked) gave a remaining activity of 104% (PDGFRA D842V; enzyme activity; inhibitor; radiometric; 1 µM).
`C[C@H](c1ccc(F)cc1)N(Cc1cccc(C(=O)O)c1)C(=O)c1cnc2ccccc2c1` has a remaining binding of 100% (PDGFRA; cell-free assay; competition with immobilised ligand; 1 µM).
For `Cc1sc(C(=O)NC2COC2)cc1-n1cc(NC(=O)Nc2c(F)cccc2Cl)cn1`, the remaining activity was 114% (PDGFRA; enzyme activity; inhibitor; 10 µM).
